Columns and labels:
20S proteasome = conditions: read-out: EC50, enhancing 20S mediated protein degradation; cited from earlier work
[1] = biological target: purified 20S proteasome with tau441 and GAPDH (Homo sapiens, UniProt P25787+P60900); assay: In vitro degradation of tau441; type: biochemical; conditions: compounds 30 μM; SDS 0.02%
Procedure, shortened: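 Pre-incubate 15nM purified human 20S proteasome with test compound or vehicle for 20 min at RT in 20mM HEPES pH 7.4, 2mM EDTA, 1mM EGTA. Add recombinant tau441 plus GAPDH (0.1μM each, final) and incubate 1 h at 37 °C. Resolve on a 4-20% tris-glycine gel and immunoblot. Quantify tau by densitometry against untreated tau control.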

[2] = biological target: human constitutive 20S proteasome (CT-L, β5) (Homo sapiens, UniProt P25787+P60900); assay: Proteasome activity assay, 20S chymotrypsin-like; type: biochemical; conditions: for enhancement of 20S proteolytic (CT-L) activity, in words: CT-L peptide substrate
[3] = tested on: HEK 293 cells stably expressing ODC-GFPSpark; assay: ODC-GFPSpark degradation in HEK 293T cells, immunoblot; type: cell-based, human; conditions: 50 μM, 24 h, cycloheximide 20 μg/mL
[4] = tested on: Glioblastoma (U87-MG) cells; assay: Tau degradation in U87MG cells, immunoblot; type: cell-based, human; conditions: 50 μM, 24 h, cycloheximide 20 μg/mL
[5] = biological target: human constitutive 20S proteasome (T-L, β2) (Homo sapiens, UniProt P25787+P60900); assay: Proteasome activity assay, 20S tryptic-like; type: biochemical; conditions: read-out: EC50, tryptic-like (T-L) activity; Boc-LRR-AMC
26S proteasome = 26S proteasome (Homo sapiens, UniProt P25787+P60900); assay: Proteasome activity assay, 26S-mediated proteolysis of CT-L peptide probe; type: biochemical
Procedure, shortened: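 Pre-incubate 1nM human 26S proteasome with test compound for 10 min at RT in 50mM Tris-HCl pH 7.5 containing 5mM MgCl2 and 2.5mM ATP. Add Suc-LLVY-AMC (10μM) and read the fluorescence increase per minute for 1 h at 37 °C (380-460nm). Express activity as fold of vehicle control.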

[6] = biological target: purified human 20S proteasome with α-synuclein and GAPDH (Homo sapiens, UniProt P25787+P60900); assay: In vitro degradation of α-synuclein; type: biochemical
Procedure, shortened: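 Pre-incubate 15nM purified human 20S with test compound (3, 10, 30 μM) or vehicle for 20 min at RT in 20mM HEPES pH 7.4, 2mM EDTA, 1mM EGTA. Add recombinant α-synuclein and GAPDH (0.5μM each, final) and incubate 1 h at 37 °C. Immunoblot α-syn and GAPDH. Controls: reactions without 20S, and 20S pre-treated with bortezomib (3μM).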

[7] = biological target: human constitutive 20S proteasome (Casp-L, β1) (Homo sapiens, UniProt P25787+P60900); assay: Proteasome activity assay, 20S caspase-like; type: biochemical; conditions: read-out: EC50, caspase-like (Casp-L) activity; Z-LLE-AMC

Row | Compound | rate of 20S-mediated degradation of tau compared to 20S/vehicle control [1] | enhancement of 20S proteolytic (CT-L) activity, in words [2] | GFP-ODC levels compared to controls [3] | tau concentrations compared to the vehicle control [4] | also measured
1 | CCCCC/C=C\C/C=C\C/C=C\C/C=C\CCCC(=O)Nc1ccc(O)cc1 [AM-404] |  |  |  |  | EC50 (20S proteasome): ~32 µM
2 | CCCCCCCCCCCCOS(=O)(=O)[O-].[Na+] [SDS, sodium dodecyl sulfate] | prevents |  |  |  | 
3 | CN(C)CCCN1c2ccccc2Sc2ccc(Cl)cc21 [chlorpromazine, reference compound] | significantly enhance | enhanced 20S proteolytic activity | reduced GFP-ODC levels | significantly reducing tau concentrations | 
4 | CC(C)CCCN1c2ccccc2Sc2ccccc21 [compound 1] |  |  |  | modest clearance of tau | 
5 | O=S(=O)(O)CCCCN1c2ccccc2Sc2ccccc21 [compound 2] | significantly enhance | enhanced 20S proteolytic activity | reduced GFP-ODC levels | significantly reducing tau concentrations | EC50 [5]: 10 µM; fold enhancement of 20S activity ([2]; at 10 μM): ~4 fold; concentration above which 20S activity drops ([2]; concentration response up to 70 μM, CT-L substrate): > 35 µM; effect on 26S-mediated proteolysis of the CT-L peptide probe (26S proteasome): did not affect; rate of 20S-mediated degradation of α-syn compared to 20S/vehicle control ([6]; 3, 10 and 30 μM, concentration-dependent): significantly enhanced; α-Syn levels in the absence of 20S or with 20S pretreated with bortezomib ([6]; BTZ 3 μM): unaffected; 20S-mediated degradation of the structured protein GAPDH ([6]; any of the concentrations tested (3, 10, 30 μM)): does not enhance; EC50 [7]: 4.8 µM
6 | O=S(=O)(O)CCCN1c2ccccc2Sc2ccc(Cl)cc21 [compound 3] |  | no significant enhancement |  |  | 
